≈ marks a conversion by molar mass, not a printed value.
Assays:
Cricetinae gen. sp. [1] = assay: Value is expressed as the ratio of (Tritrichomonas foetus) animals cured / total number(5) infected at day 1 post treatment after 4 days of treatment; format: functional, Cricetulus griseus
How it was run: (§1)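 From day 3 postinfection, animals got one daily intravaginal 2% (w/w) propylene glycol cream dose plus two daily sc suspension doses (100 mg/kg) for 4 days. Vaginal washings (Kupferberg's medium) were taken days 1 and 4 posttreatment and checked microscopically for viable parasites.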

Tritrichomonas suis [2] = assay: The minimum lethal concentration (MLC) against Trichomonas foetus; format: functional
How it was run: (§2)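 Broth microdilution in Kupferberg's medium (pH 7.2); compounds serially diluted 200–0.2 µg/mL in duplicate; each well inoculated with T. foetus at 15 parasites/mm3 in broth, overlaid with sterile mineral oil; 30 °C for 48 h; wells examined microscopically for viable parasites; MLC = lowest concentration without viable parasites; single values reflect consistent duplicate end points.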

Mesocricetus auratus [3] = organism: Mesocricetus auratus; assay: Value is expressed as the ratio of (Tritrichomonas foetus) animals cured / total number(5) infected at day 4 post treatment after 4 days of treatment
Cricetinae gen. sp. [4] = assay: Value is expressed as the ratio of (Tritrichomonas foetus infected) animals cured / total number(5) infected at day 1 post treatment after 4 days of treatment; format: functional, Cricetulus griseus; how it was run: as §1
Cricetinae gen. sp. [5] = assay: Value is expressed as the ratio of (Tritrichomonas foetus infected) animals cured / total number(5) infected at day 4 post treatment after 4 days of treatment; format: functional, Cricetulus griseus; how it was run: as §1
Tritrichomonas suis [6] = assay: The minimum lethal concentration (MLC) is determined in Trichomonas foetus; format: functional; how it was run: as §2
Mesocricetus auratus [7] = organism: Mesocricetus auratus; assay: Value is expressed as the ratio of (Tritrichomonas foetus infected) animals cured / total number(15) infected at day 1 post treatment after 4 days of treatment
Mesocricetus auratus [8] = organism: Mesocricetus auratus; assay: Value is expressed as the ratio of (Tritrichomonas foetus infected) animals cured / total number(15) infected at day 4 post treatment after 4 days of treatment

Compound | MLC (Tritrichomonas suis [2]) | other results
[O-]c1c(-c2cccnc2)sc2cccc[n+]12 | 12.5 µg/mL (≈ 54.8 µM) | Activity (Cricetinae gen. sp. [1]): 0; Activity (Mesocricetus auratus [3]): 0
[O-]c1c(-c2ccc(Cl)cc2)sc2cccc[n+]12 | 25 µg/mL (≈ 95.5 µM) | Activity (Cricetinae gen. sp. [1]): 0; Activity (Mesocricetus auratus [3]): 0
Nc1ccccc1-c1sc2cccc[n+]2c1[O-] | 3.12 µg/mL (≈ 12.9 µM) | 
CC(C)(C)c1ccc(-c2sc3cccc[n+]3c2[O-])cc1 | 25 µg/mL (≈ 88.2 µM) | 
[O-]c1c(-c2ccccc2)sc2c(O)ccc[n+]12 | >200 µg/mL | 
COc1ccc(-c2sc3cccc[n+]3c2[O-])cc1 | 6.25 µg/mL (≈ 24.3 µM) | Activity (Cricetinae gen. sp. [1]): 0; Activity (Mesocricetus auratus [3]): 0
Cc1ccc(-c2sc3cccc[n+]3c2[O-])cc1 | 12.5 µg/mL (≈ 51.8 µM) | Activity (Cricetinae gen. sp. [1]): 0; Activity (Mesocricetus auratus [3]): 0
O=[N+]([O-])c1ccc2sc(-c3ccccc3)c([O-])[n+]2c1 | 200 µg/mL (≈ 735 µM) | 
O=[N+]([O-])c1ccc(-c2sc3cccc[n+]3c2[O-])cc1 | >200 µg/mL | 
Cc1cccc2sc(-c3ccccc3)c([O-])[n+]12 | >200 µg/mL | 
[O-]c1c(-c2ccccc2)sc2nccc[n+]12 | >200 µg/mL | 
O=[N+]([O-])c1ccc[n+]2c([O-])c(-c3ccccc3)sc12 | 0.8 µg/mL (≈ 2.94 µM) | Activity (Cricetinae gen. sp. [1]): 0; Activity (Mesocricetus auratus [3]): 0
[O-]c1c(-c2ccccc2)sc2sc3ccccc3[n+]12 | >200 µg/mL | 
O=[N+]([O-])c1cccc(-c2sc3cccc[n+]3c2[O-])c1 | >200 µg/mL | 
[S-]c1c(-c2ccc(Cl)cc2)sc2cccc[n+]12 | >200 µg/mL | 
[O-]c1c(-c2ccccn2)sc2cccc[n+]12 | 25 µg/mL (≈ 110 µM) | Activity (Cricetinae gen. sp. [1]): 1; Activity (Mesocricetus auratus [3]): 0
CCOC(=O)C(Sc1ccccn1)c1ccccc1 (stereo unspecified) | >200 µg/mL | Activity (Cricetinae gen. sp. [4]): 0; Activity (Cricetinae gen. sp. [5]): 0
[O-]c1c(-c2ccccc2Cl)sc2cccc[n+]12 | 100 µg/mL (≈ 382 µM) | Activity (Cricetinae gen. sp. [1]): 0; Activity (Mesocricetus auratus [3]): 0
[S-]c1c(-c2ccccc2)sc2cccc[n+]12 | >200 µg/mL | 
Nc1ccc(-c2sc3cccc[n+]3c2[O-])cc1 | 1.6 µg/mL (≈ 6.6 µM) | Activity (Cricetinae gen. sp. [1]): 0; Activity (Mesocricetus auratus [3]): 0
Nc1ccc[n+]2c([O-])c(-c3ccccc3)sc12 | 200 µg/mL (≈ 825 µM) | 

Compound | MLC (Tritrichomonas suis [2]) | other results
[O-]c1c(-c2ccccc2)sc2ccc3ccccc3[n+]12 | >200 µg/mL | 
O=[N+]([O-])c1ccccc1-c1sc2cccc[n+]2c1[O-] | 25 µg/mL (≈ 91.8 µM) | 
CN(C)c1ccc(-c2sc3cccc[n+]3c2[O-])cc1 | 0.8 µg/mL (≈ 2.96 µM) | Activity (Cricetinae gen. sp. [1]): 0; Activity (Mesocricetus auratus [3]): 0
O=C([N-]c1c(-c2ccccc2)sc2cccc[n+]12)c1ccccc1 | >200 µg/mL | 
[O-]c1c(Sc2ccc(Cl)cc2)sc2cccc[n+]12 | >200 µg/mL | 
[O-]c1c(/C=C/c2ccccc2)sc2cccc[n+]12 | 200 µg/mL (≈ 789 µM) | 
[O-]c1c(-c2ccncc2)sc2cccc[n+]12 | 50 µg/mL (≈ 219 µM) | Activity (Cricetinae gen. sp. [1]): 4; Activity (Mesocricetus auratus [3]): 0
COc1ccc(-c2sc3cccc[n+]3c2[S-])cc1 | >200 µg/mL | 
O=C([O-])C(Sc1ccccn1)c1ccccc1.[Na+] (stereo unspecified) | >200 µg/mL | Activity (Cricetinae gen. sp. [4]): 0; Activity (Cricetinae gen. sp. [5]): 0
[O-]c1c(-c2ccccc2)sc2cccc[n+]12 | 12.5 µg/mL (≈ 55 µM) | Activity (Cricetinae gen. sp. [1]): 0; Activity (Mesocricetus auratus [3]): 0
[O-]c1c(-c2ccccc2)oc2cccc[n+]12 | >200 µg/mL | Activity (Cricetinae gen. sp. [1]): 0; Activity (Mesocricetus auratus [3]): 0
OC1=C(c2ccccc2)SC(c2ccccc2)N1c1ccccc1 (stereo unspecified) |  | MLC (Tritrichomonas suis [6]): >200 µg/mL
Nc1cccc(-c2sc3cccc[n+]3c2[O-])c1 | 12.5 µg/mL (≈ 51.6 µM) | 
Nc1ccc2sc(-c3ccccc3)c([O-])[n+]2c1 | 100 µg/mL (≈ 413 µM) | 
CC(=O)Nc1ccc(-c2sc3cccc[n+]3c2[O-])cc1 | >200 µg/mL | 
CC(=O)Nc1cccc(-c2sc3cccc[n+]3c2[O-])c1 | 200 µg/mL (≈ 703 µM) | 
CC(=O)[N-]c1c(-c2ccccc2)sc2cccc[n+]12 | >200 µg/mL | 
Cc1cc[n+]2c([O-])c(-c3ccccc3)sc2c1 | 200 µg/mL (≈ 829 µM) | 
[O-]c1c(-c2ccccc2)sc2cncc[n+]12 | >200 µg/mL | 
Br.[NH-]c1c(-c2ccccc2)sc2cccc[n+]12 | >200 µg/mL | 
Cc1ncc([N+](=O)[O-])n1CCO [METRONIDAZOLE] |  | Activity (Mesocricetus auratus [7]): 15; Activity (Mesocricetus auratus [8]): 15

Source: ChEMBL document CHEMBL1122847, “Antitrichomonal activity of mesoionic thiazolo[3,2-a]pyridines” (1985)
